Experimental findings from ChEMBL document CHEMBL1142382, “Synthesis and biological activity of a 3,4,5-trimethoxybenzoyl ester analogue of epicatechin-3-gallate” (J Med Chem, 2008) are described below.

Series [1] in a line: Prooxidant activity assessed as enhancement of NADPH oxidation at 50 uM. The class given is functional. In short, it runs like this:
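Rate of NADPH (0.1 mM) oxidation measured with 50 μM catechin in sodium-phosphate buffer, pH 7.4, 37 °C. Read-out is the fall in NADPH absorbance at 340 nm. Runs were done with and without bovine liver SOD at 10 μg/mL.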

For series [2], the target named is T1, Dihydrofolate reductase (Homo sapiens) (UniProt P00374).
T1 sequence (whole entry): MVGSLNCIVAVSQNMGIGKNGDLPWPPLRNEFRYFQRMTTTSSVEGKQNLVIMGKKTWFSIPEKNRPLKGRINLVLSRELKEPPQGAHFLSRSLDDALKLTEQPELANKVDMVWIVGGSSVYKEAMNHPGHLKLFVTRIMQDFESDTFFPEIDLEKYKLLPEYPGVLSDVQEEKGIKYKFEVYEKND
Description: Inhibition of human recombinant DHFR at 100 uM. In short, it runs like this:
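Recombinant human DHFR activity at 25 °C followed as drop in NADPH/DHF absorbance at 340 nm in Mes 0.025 M, sodium acetate 0.025 M, Tris 0.05 M, NaCl 0.1 M, pH 7.4, with 1 mM ascorbic acid; reaction started with enzyme; compounds at 100 μM; activity relative to no-compound control, mean of five experiments.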

The nature of series [3]: Stability in human HT29 cells assessed as half life. It is filed as ADME, cell-based. The conditions noted are these: HT-29 cells.
In series [4] the test system is Caco-2. Description: Growth inhibition of human Caco-2 cells at 25 uM after 6 days. The class given is functional, cell-based. In short, it runs like this: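 Caco-2 cells treated 6 days with 25 μM compound; MTT viability expressed as percent of untreated control (100%); mean of three independent experiments ± SD.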
A short description of series [5]: Antioxidant activity assessed as ABTS radical scavenging activity. The class given is functional. In short, it runs like this: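 ABTS radical cation generated from ABTS (150 μM) with H2O2 (75 μM) and HRP (0.25 μM) in citrate-phosphate pH 4.5, diluted in 5 mM PBS pH 7.4 to A734 0.70, pre-warmed 30 °C. Compounds in PBS (50 μM stock) at four concentrations within the Trolox dose-response range, triplicates; A734 read 1 min after mixing; TEAC derived from Trolox curve.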

Series [6] deals with T1, Dihydrofolate reductase (Homo sapiens). Description: Dissociation constant for binding to free human recombinant DHFR by fluorescence titration.
Series [7] deals with SK-MEL-28. Description: Antiproliferative activity against human SkMel28 cells after 6 days by MTT assay. It is filed as functional, cell-based. The conditions noted are these: SK-MEL-28, 144 h. In outline:
(§1)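 ATCC lines kept in medium with 10% FCS and antibiotics; plated at 1000 cells/well, grown to 50-60% confluence, then exposed for 6 days. Viability by MTT, formazan read at 570 nm; IC50 derived.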
(In general: Tetrazolium assays rely on reduction of a dye to a coloured formazan, in cell work by metabolically active cells.)

Series [8] is described as follows: Antiproliferative activity against human H1264 cells after 6 days by MTT assay. The class given is functional, cell-based. The conditions noted are these: H1264, 144 h. In outline:
as §1

Series [9] has as its system Caco-2. The experiment in a line: Antiproliferative activity against human Caco-2 cells after 6 days by MTT assay. The conditions noted are these: Caco-2, 144 h. It is filed as functional, cell-based. In short, it runs like this: as §1
The test system of another series is MCF7. Description: Antiproliferative activity against human MCF7 cells after 6 days by MTT assay. It is filed as functional, cell-based. The settings on record: MCF7, 144 h. In short, it runs like this: as §1
The subject of series [10] is SK-MEL-28. The experiment in a line: Growth inhibition of human SkMel28 cells at 20 uM after 6 days. The class given is functional, cell-based.
In series [11] the test system is SK-MEL-28. Description: Down regulation of DHFR mRNA expression in human SkMel28 cells at 20 uM after 24 hrs. It is filed as functional, cell-based. In short, it runs like this: (§2)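 SkMel-28 cells treated and mRNA quantified by SYBR Green real-time PCR (95 °C 15 min; 40-50 cycles 94 °C 30 s, 55 °C 30 s, 72 °C 1 min), triplicate reactions, at least two independent experiments; melting-curve specificity check; expression relative to normal human epidermal melanocytes.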

The subject of series [12] is SK-MEL-28. The experiment in a line: Down regulation of thymidylate synthase mRNA expression in human SkMel28 cells at 20 uM after 24 hrs. It is filed as functional, cell-based. In outline: as §2
Series [13] has as its system SK-MEL-28. Description: Down regulation of methyltetrahydrofolate reductase mRNA expression in human SkMel28 cells at 20 uM after 24 hrs. The class given is functional, cell-based. In short, it runs like this: as §2

The term half-life denotes the time in which the quantity being followed falls by half. A word on the Kd: it is a measure of binding affinity in units of concentration. By IC50 is commonly meant the concentration that inhibits the measured activity by half. Low readings indicate inhibition by little substance, high ones a need for much substance.

Activity calls are given as the source filed them. The calls are words filed in the database; no cut-off is given here.

Consider `Oc1cc(O)c2c(c1)O[C@H](c1cc(O)c(O)c(O)c1)[C@H](O)C2`, for which the result in [1] was Active. Moreover, the outcome in series [2] was inactive.
Regarding `O=C(O[C@@H]1Cc2c(O)cc(O)cc2O[C@@H]1c1cc(O)c(O)c(O)c1)c1cc(O)c(O)c(O)c1` [EPIGALOCATECHIN GALLATE], the half-life in series [3] was < 2 h. For the same compound, the outcome (in the series on Caco-2 [4]; in series [1]) was Active. For the same compound, the Activity in [5] was found to be 4.8 mM. Moreover, in [6], the Kd stood at 920 nM.
As for `COc1cc(C(=O)O[C@@H]2Cc3c(O)cc(O)cc3O[C@@H]2c2ccc(O)c(O)c2)cc(OC)c1OC`, the IC50 in the series with SK-MEL-28 [7] stood at 2900 nM; in series [8], 18000 nM; with Caco-2 [9] it was 33000 nM; in the series with MCF7, 80000 nM. The outcome with Caco-2 [4], in the series on SK-MEL-28 [10], in the series with SK-MEL-28 [11], with SK-MEL-28 [12] and in the series with SK-MEL-28 [13] was Active. Besides, the Activity in [5] came out at 1.9 mM. In addition, in series [6], the Kd is 2100 nM.
As to `Oc1cc(O)c2c(c1)O[C@H](c1ccc(O)c(O)c1)[C@H](O)C2`, the outcome in [2] was inactive.
In the case of VITAMIN E, the Activity in series [5] is 1 mM.
Take `O=C(O[C@@H]1Cc2c(O)cc(O)cc2O[C@@H]1c1ccc(O)c(O)c1)c1cc(O)c(O)c(O)c1`: the result in the series on Caco-2 [4] was Active. In addition, the Activity in series [5] was found to be 4.9 mM. Also, the Kd in series [6] came to 1780 nM.
